# HCV NS3 hel inh – blocks Hepatitis C virus NS3 helicase unwinding; NS3 helicase DNA unwinding, Cy5 molecular beacon fluorescence; inhibition, % at 10.9 µM; 0.56% of 290,000 active; AID 1800;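 active = inhibition above the mean of all tested compounds plus 3 SD, set per campaign, cut at about 35% in these data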;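 also: 0% = DMSO wells and 100% = thioflavine S control wells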
#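 System: Hepatitis C virus NS3 helicase domain fragment enzyme | Reagent: Annealed dual-labelled DNA beacon duplex, ATP-started | Compound dosing: 10.9 µM single point, 0.8% DMSO | Incubation: 1 h reaction at 25 °C, ATP-initiated | Technique: Cy5 fluorescence | Evaluation: Percent inhibition from t60/t0 fluorescence ratio | Benchmarks: Low DMSO, high thioflavine S at 110 µM | Replication: Singlicate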
# Hep lipid drop – hepatic lipid droplet formation modulation. AML12 mouse hepatocytes, oleate lipid droplets, BODIPY imaging. inhibition, % at 6.5 µM. AID 1656. 0.4% of 240,000 active;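 active = lipid droplet intensity inhibited by at least 50%, with more than 500 cells counted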
#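 Test system: AML12 hepatocytes (mouse); reagent: oleate loading, 100 µM; dosing: one dose, 6.5 µM compound; incubation: overnight exposure; signal: fluorescence imaging, 20x objective, two fields per well; read-out basis: % inhibition of corrected integrated BODIPY droplet signal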
# core dimer inh – HCV core protein dimerization inhibition; TR-FRET GST/Flag-core106 dimerization, 1536-well; inhibition, % at 5 µM; 0.33% of 300,000 active; AID 1899;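 active = inhibition above the mean of all tested compounds plus 3 SD, set per screening campaign, cut at about 45% in these data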
#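 Assay system: tagged HCV core106 pair (GST and Flag); medium: KF-containing HEPES buffer, pH 7.45, DTT, CHAPS, BSA; also added: Eu donor and XL665 acceptor anti-tag antibodies; dosing: 5 µM single dose; timing: compound-protein-antibody incubation 4 h at 22.5 °C; signal: TR-FRET 671 and 617 nm emission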
# TbMetRS inhib – Trypanosoma brucei MetRS inhibition | purified T. brucei MetRS, ATP depletion, Kinase-Glo luminescence | inhibition, % at 11.9 µM | AID 624268 | 0.4% of 360,000 active;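 active = inhibition above a per-plate cutoff of the control wells' mean inhibition plus 3 SD, cut at about 5.5% in these data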;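 also: 0% = DMSO wells median and 100% = median of wells with control inhibitor compound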
#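 Dosing: 11.9 µM single point; system: parasite MetRS enzyme; technique: luminescence of leftover ATP; times: 15 min enzyme-compound preincubation, 2 h reaction, 10 min detection, 25 °C; replicates: each compound tested once; read-out basis: percent inhibition relative to median high and low control wells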
# TbMetRS confirm – Trypanosoma brucei MetRS inhibition confirmed | inhibition, % at 11.9 µM | 93% of 1,400 active | T. brucei MetRS enzyme, luminescence (ATP depletion) | shares compounds with TbMetRS inhib; in the data active = inhibition above about 7%
# Jurkat tox – Jurkat T cell cytotoxicity for MetRS hits; 12% of 1,400 active; shares compounds with TbMetRS inhib; Jurkat cells viability, ATP luminescence; inhibition, % at 8.3 µM; in the data active = inhibition above about 15%;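 also: 0% = vehicle and 100% = reference inhibitor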
# Tb MetRS inh FP – T. brucei MetRS inhibition, orthogonal assay; inhibition, % at 11.9 µM; purified T. brucei MetRS, fluorescence polarization; shares compounds with TbMetRS inhib; 44% of 1,400 active; in the data active = inhibition above about 17%;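 also: 0% = vehicle wells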
# Numbers without * were called inactive; . = no result given. Most compounds without a hit are left out; they make up all but 1.3% or so of the library.
SMILES,HCV NS3 hel inh,Hep lipid drop,core dimer inh,TbMetRS inhib,TbMetRS confirm,Jurkat tox,Tb MetRS inh FP
O=C1N[C@@H](Cc2c[nH]c3ccccc23)C(=O)N[C@H]1Cc1ccccc1,.,.,.,-1,.,.,.
CCOC(=O)c1ccc(NS(=O)(=O)c2ccc3c(c2)n(C)c(=O)n3C)cc1,8,.,-5,0,.,.,.
Cc1cc(Cl)cc(C)c1OCCCCCn1ccnc1,-36,3,9,7.8*,19*,7,10
CCc1ccc(OCC(=O)NNC(=O)c2ccc(-n3cncn3)c([N+](=O)[O-])c2)cc1,.,.,.,5.9*,35*,-8,17*
Cc1ccc(S(=O)(=O)NCC(=O)OC(C)C(=O)Nc2ncc(Cl)cc2Cl)cc1 (stereo not drawn),8,.,-5,-1,.,.,.
CCOC(=O)C1(C)CCCCN1C(=O)c1cccnc1 (stereo not drawn),.,.,.,0,.,.,.
CC1ON=C(c2cccc3ccccc23)N(C)C1=O (stereo not drawn),.,.,.,0,.,.,.
OC1(c2cccc(C(F)(F)F)c2)CCN(c2ncnc3c2[nH]c2ccc(F)cc23)CC1,-30,-1,.,12*,24*,34*,13
O=c1c(OC2OC(CO)C(O)C(O)C2OC2OC(CO)C(O)C(O)C2O)c(-c2ccc(O)cc2)oc2cc(O)cc(O)c12 (stereo not drawn),.,-4,-1,7.1*,22*,-3,23*
COc1ccc(-c2ccc3c(c2)[C@@H]2C[C@H](N(C)C(=O)C(C)(C)C)[C@H]([C@H](C)O)C(=O)N2CC3)cc1,.,.,.,1,.,.,.
Nc1nnc(CC(=O)N/N=C\c2ccc(-c3cccc(Cl)c3)o2)s1,14,-15,1,0,.,.,.
C=C(C)CCC(C)N1CCC(n2nccc2NC(=O)CCCc2ccccc2)CC1 (stereo not drawn),7,0,-21,0,.,.,.
Cc1cc(C)cc(N(CC(=O)Nc2ccc(Br)cc2)S(=O)(=O)c2c(C)[nH]c(=O)[nH]c2=O)c1,-2,2,5,49*,76*,-1,45*
COc1ccc(CNC(=O)CCS(=O)(=O)Cc2cccc(Cl)c2)c(OC)c1,-9,-3,-4,-1,.,.,.
CC(C)(C)OC(=O)N1CCC[C@@H]1C(=O)N1CCC[C@@H]1C(=O)NCc1ccccc1Cl,.,.,.,-1,.,.,.
O=S(=O)(c1ccc2c(c1)OCCO2)N1CCC(c2nc3ccc(Cl)cc3[nH]2)CC1,-14,-2,2,12*,17*,24*,12
Clc1ccc2c(SCC3CO3)c3ccccc3nc2c1 (stereo not drawn),.,.,.,0,.,.,.
CCCCCN(C(=O)CCC(=O)OCC(=O)N1C(C)CCCC1C)c1c(N)n(CCCC)c(=O)[nH]c1=O (stereo not drawn),-1,-3,-1,0,.,.,.
O=C(CSc1n[nH]c(-c2ccc(Br)cc2)n1)NC1CCCC1,.,.,.,12*,41*,1,14
CCCN(C)C1CN(Cc2cn(Cc3cc(C)cc(C)c3)nn2)S(=O)(=O)C1 (stereo not drawn),.,.,.,-1,.,.,.
O=C(CCCOc1ccc(Cl)cc1Cl)N/N=C/c1ccccc1,-13,-3,-3,12*,39*,3,34*
O=C1CC(N2CCC(c3nc4ccccc4o3)CC2)C(=O)N1c1cc(Cl)cc(Cl)c1 (stereo not drawn),2,28,2,6.0*,2,3,-6
O=C(CCCOc1ccc(Cl)cc1Cl)N1CCN(c2ccccn2)CC1,-18,.,4,12*,20*,-1,14
C(=N\Nc1nc2ccccc2[nH]1)/c1ccccn1,-1,-58,.,-2,.,.,.
Cc1cc(Br)ccc1OCCCCNCCO,-8,.,-7,6.1*,11*,5,5
SMILES,HCV NS3 hel inh,Hep lipid drop,core dimer inh,TbMetRS inhib,TbMetRS confirm,Jurkat tox,Tb MetRS inh FP
O=C(CCCSc1nc2ccccc2[nH]1)Nc1ccccc1,6,-3,-9,1,.,.,.
O=[N+]([O-])c1ccc(CSc2nc3ncc(Br)cc3[nH]2)cc1,-4,3,5,2,.,.,.
CC(C)c1ccc(N)c(S(=O)(=O)O)c1,2,3,-1,7.7*,2,0,6
COc1ccc(C(CNC(=O)Nc2ccc(Cl)cc2)N2CCN(C)CC2)cc1 (stereo not drawn),-11,-18,-5,15*,39*,4,17*
CCOP(=O)(c1ccccc1)C1(C#N)CC1 (stereo not drawn),4,13,3,0,.,.,.
O=C(Cc1ccc(Br)cc1)NNC(=O)Nc1ccc(Cl)cc1,-8,2,4,17*,24*,5,17*
CNC(=O)COC(=O)c1ccc(Cl)c(S(N)(=O)=O)c1,23,-5,-3,6.4*,3,-5,3
O=c1c(O[C@H]2O[C@@H](CO)[C@H](O)[C@@H](O)[C@@H]2O)c(-c2ccc(O)cc2)oc2cc(O)cc(O)c12,.,.,.,1,.,.,.
CCO[C@H]1OC(C(=O)NCc2nc3ccccc3[nH]2)=C[C@@H](c2ccc(Br)cc2)[C@@H]1CCCO,.,.,-2,38*,80*,-3,57*
CC(C)C[C@@H](CNCC(=O)[C@H](Cc1c[nH]c2ccccc12)NC(=O)c1[nH]cnc1C(=O)N[C@@H](C)CN)NC(=O)c1nc[nH]c1C(=O)N[C@@H](C)C(=O)O,.,.,.,23*,37*,-1,10
COc1ccccc1-c1nnc(SC(C(=O)c2c[nH]c3ccccc23)c2ccccc2)n1C (stereo not drawn),-29,-26,20,13*,35*,2,11
CC/C(O)=C1\C(=O)CCCC1=NCCc1nc2ccccc2[nH]1,9,2,-2,1,.,.,.
O=C1[C@H]2[C@@H](c3ccccc3)N[C@]3(CCCN(Cc4ccc(F)cc4)C3=O)[C@H]2C(=O)N1Cc1ccccc1,.,.,.,0,.,.,.
COc1ccc(CCNC(=O)CCC(=O)N2CCOc3ccc(C)cc32)cc1OC,3,-1,8,-1,.,.,.
CCc1cc(=O)oc2cc(C)cc(OC(C)C(=O)NC(Cc3c[nH]c4ccc(O)cc34)C(=O)O)c12 (stereo not drawn),13,-1,0,5.8*,13*,-6,5
O=C1CCCC(=NNC(=O)c2cc3ccccc3cc2O)C1,.,.,.,5.9*,24*,1,14
COc1ccc2[nH]c3nc(SCC(=O)Nc4ccc5c(c4)OCO5)nnc3c2c1,9,14,8,56*,88*,10,73*

# Source: PubChem BioAssay (several laboratories)
